# Published values of several laboratories.
# Cell line: HeLa
# Effect on: cell growth or viability
SMILES,technique,tested at,time,measurement,value
Fc1ccc(Oc2ccc(Nc3ccc4ncc(OCC5CCNCC5)nc4c3)cc2)cc1,XTT,,7 days,EC50,> 30 µM
CCN(CC)CCCC(C)Nc1ccnc2cc(Cl)ccc12 (stereo not drawn),MTT,,48 h,CC50,> 100 µg/mL
c1cc(-c2cc3ncc(OCC4CCNCC4)nc3cc2-c2cccc(N3CCCCC3)c2)cc(N2CCCCC2)c1,XTT,,7 days,EC50,24.2 µM
CCn1c(=O)c(-c2cc[nH]n2)cc2c(C)nc(N)nc21,MTT,,,CC50,13.6 µM
CC[C@H](CC[C@@H](C)[C@H]1CC[C@H]2[C@@H]3CC=C4C[C@@H](O)CC[C@]4(C)[C@H]3CC[C@]12C)C(C)C,MTT,,48 h,CC50,> 100 µg/mL
Nc1nc2c(ncn2COCCO)c(=O)[nH]1,MTT,,48 h,CC50,355 µM
CC(C)n1ncc2c(C(=O)NCC3(C)CNC3)cc(C3CC3)nc21,neutral red,0.33 µM,,viability,101%
NC(=O)c1ncn([C@@H]2O[C@H](CO)[C@@H](O)[C@H]2O)n1,MTT,,,CC50,115 µM
c1cc(N2CCCC2)ccc1-c1cc2ncc(OCC3CCNCC3)nc2cc1-c1ccc(N2CCCC2)cc1,XTT,,7 days,EC50,> 30 µM
